Experimental data taken from ChEMBL document CHEMBL3272076, “Synthesis and biological evaluation of omega-homologues of prostaglandin E1” (1976).
Active and inactive are the calls of the source. The rule behind the calls is not given here.

What was measured:
[1] = test system: Rattus norvegicus; assay: Hypotensive activity in iv dosed Charles River CD rat assessed as decrease in mean blood pressure administered as single bolus dose relative to PGE1; format: functional; design: Activity: scale not given: the % may be the effect or the level left
How it was run: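 Male rats, 200–300 g, anesthetized with urethane 1.5 g/kg ip. They received heparin 5 mg/kg iv, then atropine 5 mg/kg and pentolinium 10 mg/kg sc. Body temperature held at […] ± 0.5 °C. Carotid pressure recorded; femoral iv bolus doses of test and PGE1 given in a Latin square. Maximal fall in mean pressure read, with 4–8 replicates per dose, and potency from a four-point parallel line assay (Finney).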

[2] = Muscle stimulating activity in Mongolian gerbil colon treated every 4 mins relative to PGE1; format: functional, Meriones unguiculatus
How it was run: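 Colon from adult male gerbils killed by cervical dislocation, bath oxygenated; isotonic longitudinal contractions recorded. Two doses each of test compound and PGE1 given at 4-min intervals in Latin square order, with a rinse after each. Four contractions per dose; relative potency computed by the Finney method. Compounds were dissolved in isoosmotic sodium phosphate buffer, pH 7.4.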

[3] = test system: Canis familiaris; assay: Gastric antisecretory activity in Mongrel dog with heidenhain pouches assessed as inhibition of histamine-induced total acid output at 30 ug/kg, iv administered as single bolus dose at 1 hr post histamine challenge; format: functional, organism-based; conditions: Canis lupus familiaris
How it was run: (§1)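 Dogs fasted 18 h, placed in Pavlov stands and infused iv with 0.15 M NaCl. Pouch secretion was collected every 15 min. After basal secretion, histamine was infused at 1.0 mg/h (about 60 μg/kg/h, about 75% of maximal). At the steady-state plateau (about 1 h), a single iv bolus was given, logarithmically spaced, usually 1.0-100 μg/kg. Total acidity was titrated with 0.1 N NaOH to pH 7.0. ED50 is 50% inhibition of total acid output.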

[4] = test system: Canis familiaris; assay: Gastric antisecretory activity in Mongrel dog with heidenhain pouches assessed as inhibition of histamine-induced total acid output at 100 ug/kg, iv administered as single bolus dose at 1 hr post histamine challenge; format: functional, organism-based; conditions: Canis lupus familiaris; how it was run: as §1
[5] = test system: Canis familiaris; assay: Gastric antisecretory activity in iv dosed Mongrel dog with heidenhain pouches assessed as inhibition of histamine-induced total acid output administered as single bolus dose at 1 hr post histamine challenge; format: functional; conditions: Canis lupus familiaris; how it was run: as §1
[6] = test system: Canis familiaris; assay: Gastric antisecretory activity in Mongrel dog with heidenhain pouches assessed as inhibition of histamine-induced total acid output at 1 to 100 ug/kg, iv administered as single bolus dose at 1 hr post histamine challenge relative to PGE1; format: functional, Canis lupus familiaris; how it was run: as §1

Compound | fold change (FC) [1] | fold change (FC) [2] | inhibition [3] | inhibition [4] | ED50 [5] | fold change (FC) [6] | Activity [1]
CCCCCCCC[C@H](O)/C=C/C1[C@H](O)CC(=O)[C@@H]1CCCCCCC(=O)O (mixture of isomers) | 0.42 | 0.005 | inactive | – | – | – | –
CCCCCCCCC[C@H](O)/C=C/C1[C@H](O)CC(=O)[C@@H]1CCCCCCC(=O)O (mixture of isomers) | <0.12 | 0.006 | – | Active | – | – | –
CCCCC[C@H](O)/C=C/[C@H]1[C@H](O)CC(=O)[C@@H]1CCCCCCC(=O)O [ALPROSTADIL] | – | – | – | – | 7.59 µg/kg | – | –
CCCCCCC[C@H](O)/C=C/C1[C@H](O)CC(=O)[C@@H]1CCCCCCC(=O)O (mixture of isomers) | 0.84 | 0.064 | – | – | 30 µg/kg | 0.25 | 84%
CCCCCC[C@H](O)/C=C/C1[C@H](O)CC(=O)[C@@H]1CCCCCCC(=O)O (mixture of isomers) | 0.68 | 0.54 | – | – | 5.8 µg/kg | 1.13 | –
